# According to ChEMBL document CHEMBL3112461, “Synthesis and characterization of a novel series of agonist compounds as potential radiopharmaceuticals for imaging dopamine D₂/₃ receptors in their high-affinity state” (J Med Chem, 2014):
# pKi: −log10 of the molar value. Structures can show the parent of a compound that is named as a salt. Calls of active or inactive are those of the source. The rule behind the calls is not given here.
# Tests used:
# D(1B) dopamine receptor = D(1B) dopamine receptor (Homo sapiens, UniProt P21918); test: Displacement of [3H]SCH23390 from human dopamine D5 receptor transfected in HEK293 cells after 2 hrs by scintillation counting analysis; assay type: cell-based; settings: for pKi: read-out: Ki; for Ki: read-out: pKi (converted)
# D(4) dopamine receptor = biological target: T1, D(4) dopamine receptor (Homo sapiens, UniProt P21917); test: Displacement of [3H]spiperone from human dopamine D4 receptor transfected in HEK293 cells after 2 hrs by scintillation counting analysis; assay type: cell-based; settings: for pKi: read-out: Ki; for Ki: read-out: pKi (converted)
# T1 sequence (P21917 whole entry): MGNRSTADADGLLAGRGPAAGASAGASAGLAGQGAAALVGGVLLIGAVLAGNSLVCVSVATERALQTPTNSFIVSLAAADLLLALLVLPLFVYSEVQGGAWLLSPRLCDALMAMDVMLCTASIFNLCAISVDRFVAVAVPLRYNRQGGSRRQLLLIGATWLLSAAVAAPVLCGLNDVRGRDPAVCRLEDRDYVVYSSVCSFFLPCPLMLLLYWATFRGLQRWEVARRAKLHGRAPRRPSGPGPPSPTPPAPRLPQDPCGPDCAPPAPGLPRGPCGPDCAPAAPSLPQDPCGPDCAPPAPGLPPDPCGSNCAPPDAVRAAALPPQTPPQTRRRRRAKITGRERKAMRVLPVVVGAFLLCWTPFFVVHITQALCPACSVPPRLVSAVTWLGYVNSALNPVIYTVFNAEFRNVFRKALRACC
# D(3) dopamine receptor = D(3) dopamine receptor (Homo sapiens, UniProt P35462); test: Displacement of [3H]spiperone from human dopamine D3 receptor transfected in HEK293 cells after 2 hrs by scintillation counting analysis; assay type: cell-based; settings: for pKi: read-out: Ki; for Ki: read-out: pKi (converted)
# D(2) dopamine receptor [1] = biological target: T2, D(2) dopamine receptor (Homo sapiens, UniProt P14416); test: Displacement of [3H]spiperone from low-affinity state of human dopamine D2S receptor transfected in HEK293 cells after 2 hrs by scintillation counting analysis; assay type: cell-based
# D(2) dopamine receptor [2] = biological target: T2, D(2) dopamine receptor; test: Displacement of [3H]spiperone from low-affinity state of human dopamine D2L receptor transfected in HEK293 cells after 2 hrs by scintillation counting analysis; assay type: cell-based
# D(2) dopamine receptor [3] = biological target: T2, D(2) dopamine receptor; test: Displacement of [3H]spiperone from high-affinity state of human dopamine D2L receptor transfected in HEK293 cells after 2 hrs by scintillation counting analysis; assay type: cell-based
# D(1A) dopamine receptor = D(1A) dopamine receptor (Homo sapiens, UniProt P21728); test: Displacement of [3H]SCH23390 from human dopamine D1 receptor transfected in HEK293 cells after 2 hrs by scintillation counting analysis; assay type: cell-based; settings: for pKi: read-out: Ki; for Ki: read-out: pKi (converted)
# Homo sapiens = organism: Homo sapiens; test: Selectivity ratio of Ki for human dopamine D1-like receptor to Ki for human dopamine D2-like receptor
# Nucleic Acid [4] = test: Ratio of drug level from striatum to cortex of Sprague-Dawley rat at 4.5 +/- 3.6 nM after 35 mins by autoradiographic analysis in presence of dopamine D2/3 receptor antagonist raclopride
# Summary of the method: (§1)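 Rat brain slice autoradiography with 10 μM raclopride co-incubated to define nonspecific binding. Slices were preincubated 15 min at rt in Tris buffer (5 mM KCl, 2 mM CaCl2, 2 mM MgCl2, 120 mM NaCl, pH 7.4). They were then exposed 35 min at 37 °C to radioligand at about 5 nM, washed ice-cold, and imaged on phosphor screens for 6–10 h with striatal and reference-region ROIs.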
# Nucleic Acid [5] = test: Ratio of drug level from striatum to cerebellum of Sprague-Dawley rat at 4.5 +/- 3.6 nM after 35 mins by autoradiographic analysis in presence of dopamine D2/3 receptor antagonist raclopride; assay type: nucleic-acid assay; summary of the method: as §1
# Nucleic Acid [6] = test: Ratio of drug level from striatum to cortex of Sprague-Dawley rat at 4.5 +/- 3.6 nM after 35 mins by autoradiographic analysis; assay type: ADME, tissue-based
# Summary of the method: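 In vitro autoradiography on rat brain slices. Slices were preincubated 15 min at rt in 50 mM Tris-HCl, 5 mM KCl, 2 mM CaCl2, 2 mM MgCl2, 120 mM NaCl, pH 7.4. They were then incubated 35 min at 37 °C with radioligand at about 5 nM, washed in ice-cold buffer and dipped in water. Phosphor screens were exposed 6–10 h, with manual striatal and reference-region ROIs. Values are mean SD over slides from n experiments.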
# Nucleic Acid [7] = test: Ratio of drug level from striatum to cortex of Sprague-Dawley rat at […] after 35 mins by autoradiographic analysis in presence of dopamine D2/3 receptor antagonist raclopride
# Nucleic Acid [8] = test: Ratio of drug level from striatum to cerebellum of Sprague-Dawley rat at […] after 35 mins by autoradiographic analysis in presence of dopamine D2/3 receptor antagonist raclopride; assay type: nucleic-acid assay
# Nucleic Acid [9] = test: Ratio of drug level from striatum to cortex of Sprague-Dawley rat at […] after 35 mins by autoradiographic analysis; assay type: ADME, tissue-based
# Nucleic Acid [10] = test: Ratio of drug level from striatum to cerebellum of Sprague-Dawley rat at […] after 35 mins by autoradiographic analysis; assay type: ADME, nucleic-acid assay
# Nucleic Acid [11] = test: Ratio of drug level from striatum to cortex of Sprague-Dawley rat at […] after 35 mins by autoradiographic analysis in presence of GTP; assay type: ADME, tissue-based
# [12] = Lipophilicity, log D of the compound; assay type: physicochemical; settings: octanol/water
# Summary of the method: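 Shake-flask LogD of the [18F]-labelled tracer. Activity left on the HLB cartridge was eluted with n-octanol. The eluate was vortexed 5 min at rt with an equal volume of 1 M phosphate buffer, pH 7.4, then centrifuged at 17 000g for 10 min. Organic and aqueous aliquots were gamma-counted and corrected for intact-tracer fraction by radio-TLC. Each run was in duplicate, and the mean was taken from ≥2 independent experiments.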
# Nucleic Acid [13] = test: Ratio of drug level from striatum to cerebellum of Sprague-Dawley rat at […] after 35 mins by autoradiographic analysis in presence of GTP; assay type: ADME, nucleic-acid assay
# Nucleic Acid [14] = test: Ratio of drug level from striatum to cerebellum of Sprague-Dawley rat at 5.8 +/- […] after 35 mins by autoradiographic analysis in presence of GTP; assay type: ADME, nucleic-acid assay; settings: in vitro
# Nucleic Acid [15] = test: Ratio of drug level from striatum to cortex of Sprague-Dawley rat at 5.8 +/- […] after 35 mins by autoradiographic analysis in presence of dopamine D2/3 receptor antagonist raclopride; settings: in vitro
# Nucleic Acid [16] = test: Ratio of drug level from striatum to cerebellum of Sprague-Dawley rat at 5.8 +/- […] after 35 mins by autoradiographic analysis in presence of dopamine D2/3 receptor antagonist raclopride; assay type: nucleic-acid assay; settings: in vitro
# Nucleic Acid [17] = test: Ratio of drug level from striatum to cortex of Sprague-Dawley rat at 5.8 +/- […] after 35 mins by autoradiographic analysis; assay type: ADME, tissue-based; settings: in vitro
# Nucleic Acid [18] = test: Ratio of drug level from striatum to cerebellum of Sprague-Dawley rat at 5.8 +/- […] after 35 mins by autoradiographic analysis; assay type: ADME, nucleic-acid assay; settings: in vitro
# Nucleic Acid [19] = test: Ratio of drug level from striatum to cortex of Sprague-Dawley rat at 5.8 +/- […] after 35 mins by autoradiographic analysis in presence of GTP; assay type: ADME, tissue-based; settings: in vitro
# D(2) dopamine receptor [20] = biological target: D(2) dopamine receptor (Rattus norvegicus, UniProt P61169); test: Displacement of dopamine/[3-H]domperidone from high-affinity state of rat D2L receptor
# Sequence of D(2) dopamine receptor (Rattus norvegicus, UniProt P61169) (P61169 whole entry): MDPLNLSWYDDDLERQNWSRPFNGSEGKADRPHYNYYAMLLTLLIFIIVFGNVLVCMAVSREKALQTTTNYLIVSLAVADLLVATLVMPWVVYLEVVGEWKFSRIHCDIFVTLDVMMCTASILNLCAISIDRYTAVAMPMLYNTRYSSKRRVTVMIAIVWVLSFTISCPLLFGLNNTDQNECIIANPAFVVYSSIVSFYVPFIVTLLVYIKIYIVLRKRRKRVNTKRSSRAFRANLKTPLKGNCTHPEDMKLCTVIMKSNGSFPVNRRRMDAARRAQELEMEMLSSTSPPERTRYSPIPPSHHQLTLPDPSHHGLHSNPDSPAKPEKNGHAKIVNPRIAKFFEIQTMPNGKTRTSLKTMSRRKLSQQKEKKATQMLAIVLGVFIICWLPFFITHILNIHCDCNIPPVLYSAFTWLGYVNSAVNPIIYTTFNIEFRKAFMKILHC
# Sequence of D(1A) dopamine receptor (P21728 whole entry): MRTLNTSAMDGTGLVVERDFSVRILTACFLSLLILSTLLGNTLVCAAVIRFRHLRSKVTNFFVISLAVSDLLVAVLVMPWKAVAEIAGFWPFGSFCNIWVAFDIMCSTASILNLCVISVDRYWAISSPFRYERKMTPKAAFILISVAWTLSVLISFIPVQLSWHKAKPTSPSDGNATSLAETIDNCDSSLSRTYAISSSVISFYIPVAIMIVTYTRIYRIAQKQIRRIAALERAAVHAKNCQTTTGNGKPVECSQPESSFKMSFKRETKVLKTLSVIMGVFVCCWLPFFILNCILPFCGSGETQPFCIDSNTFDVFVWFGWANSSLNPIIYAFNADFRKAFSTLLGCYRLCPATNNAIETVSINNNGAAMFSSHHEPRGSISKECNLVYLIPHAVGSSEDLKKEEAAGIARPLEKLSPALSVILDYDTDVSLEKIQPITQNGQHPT
# T2 sequence (P14416 whole entry): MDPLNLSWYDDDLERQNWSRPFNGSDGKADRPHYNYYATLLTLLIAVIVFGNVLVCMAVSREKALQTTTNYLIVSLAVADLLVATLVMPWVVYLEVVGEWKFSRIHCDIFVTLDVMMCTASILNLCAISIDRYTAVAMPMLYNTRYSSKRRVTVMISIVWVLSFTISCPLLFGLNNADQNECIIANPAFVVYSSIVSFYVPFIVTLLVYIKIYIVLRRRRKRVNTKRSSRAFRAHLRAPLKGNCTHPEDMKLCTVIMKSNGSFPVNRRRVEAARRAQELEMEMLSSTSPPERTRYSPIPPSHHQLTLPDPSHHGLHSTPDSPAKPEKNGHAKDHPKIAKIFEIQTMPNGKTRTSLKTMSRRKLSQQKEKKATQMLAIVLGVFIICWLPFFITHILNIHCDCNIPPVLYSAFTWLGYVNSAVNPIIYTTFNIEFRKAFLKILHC
# Sequence of D(1B) dopamine receptor (P21918 whole entry): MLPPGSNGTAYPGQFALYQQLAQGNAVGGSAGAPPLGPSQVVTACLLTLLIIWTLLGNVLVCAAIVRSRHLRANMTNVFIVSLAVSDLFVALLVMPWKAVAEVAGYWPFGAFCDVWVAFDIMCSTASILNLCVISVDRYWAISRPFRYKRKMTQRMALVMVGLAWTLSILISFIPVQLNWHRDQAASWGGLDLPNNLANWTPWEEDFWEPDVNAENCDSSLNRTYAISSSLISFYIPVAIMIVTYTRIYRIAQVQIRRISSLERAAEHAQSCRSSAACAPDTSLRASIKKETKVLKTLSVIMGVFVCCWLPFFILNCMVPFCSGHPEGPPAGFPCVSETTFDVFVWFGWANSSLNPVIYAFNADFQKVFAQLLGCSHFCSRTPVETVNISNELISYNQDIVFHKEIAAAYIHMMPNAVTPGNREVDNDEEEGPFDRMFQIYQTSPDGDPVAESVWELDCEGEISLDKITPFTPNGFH
# Sequence of D(3) dopamine receptor (P35462 whole entry): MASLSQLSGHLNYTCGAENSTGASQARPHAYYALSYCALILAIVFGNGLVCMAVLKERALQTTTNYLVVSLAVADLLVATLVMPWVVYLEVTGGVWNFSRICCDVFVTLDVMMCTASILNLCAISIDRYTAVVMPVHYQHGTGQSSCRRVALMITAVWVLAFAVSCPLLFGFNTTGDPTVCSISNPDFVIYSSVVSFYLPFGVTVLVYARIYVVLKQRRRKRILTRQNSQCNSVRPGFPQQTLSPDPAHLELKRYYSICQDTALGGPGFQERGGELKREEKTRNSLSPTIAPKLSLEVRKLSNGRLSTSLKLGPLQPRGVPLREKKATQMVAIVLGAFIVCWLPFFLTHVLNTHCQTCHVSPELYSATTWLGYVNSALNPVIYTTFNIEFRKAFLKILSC
structure (smiles),measurement,setting,value
Oc1ccc2c(c1)O[C@@H](CN1CCN(c3ccc(OCCF)cc3)CC1)CC2,pKi,D(1B) dopamine receptor,4.71
same,pKi,D(4) dopamine receptor,6.88
same,Ki,D(4) dopamine receptor,47.9 nM
same,pKi,D(3) dopamine receptor,7.40
same,Ki,D(3) dopamine receptor,37.2 nM
same,inhibition,D(2) dopamine receptor [1],inactive
same,inhibition,D(2) dopamine receptor [2],inactive
same,inhibition,D(2) dopamine receptor [3],inactive
same,inhibition,D(1A) dopamine receptor,inactive
same,Ratio Ki,Homo sapiens,> 100
Oc1ccc2c(c1)O[C@@H](CNCc1ccccc1I)CC2,pKi,D(3) dopamine receptor,8.75
same,Ki,D(3) dopamine receptor,1.66 nM
same,pKi,D(2) dopamine receptor [1]; read-out: Ki,6.78
same,Ki,D(2) dopamine receptor [1]; read-out: pKi (converted),83.2 nM
same,pKi,D(2) dopamine receptor [2]; read-out: Ki,7.29
same,Ki,D(2) dopamine receptor [2]; read-out: pKi (converted),29.5 nM
same,pKi,D(2) dopamine receptor [3]; read-out: Ki,9.17
same,Ki,D(2) dopamine receptor [3]; read-out: pKi (converted),0.162 nM
same,pKi,D(1A) dopamine receptor,6.36
same,Ki,D(1A) dopamine receptor,0.417 µM
same,Ratio Ki,Homo sapiens,> 100
Oc1ccc2c(c1)O[C@@H](CNCc1ccc(OCCCC[18F])cc1)CC2,Ratio,Nucleic Acid [4],1.05
same,Ratio,Nucleic Acid [5],1.04
same,Ratio,Nucleic Acid [6],1.16
same,Ratio,Nucleic Acid [7],1.03
same,Ratio,Nucleic Acid [8],1.1
same,Ratio,Nucleic Acid [9],1.68
same,Ratio,Nucleic Acid [10],1.85
same,Ratio,Nucleic Acid [11],1.13
same,logD,[12],2.45
same,Ratio,Nucleic Acid [13],1.2
Oc1ccc2c(c1)O[C@@H](CNCCN1CCN(c3ccc(OCC[18F])cc3)CC1)CC2,Ratio,Nucleic Acid [14],1.67
same,Ratio,Nucleic Acid [15],1.2
same,Ratio,Nucleic Acid [16],1.65
same,Ratio,Nucleic Acid [17],1.9
same,Ratio,Nucleic Acid [18],2.64
same,logD,[12],1.48
same,Ratio,Nucleic Acid [19],1.48
Oc1ccc2c(c1)O[C@@H](CNCc1ccccc1)CC2,pKi,D(1B) dopamine receptor,5.42
same,Ki,D(1B) dopamine receptor,3.72 µM
same,pKi,D(1A) dopamine receptor,5.14
Oc1ccc2c(c1)O[C@@H](CNCc1ccc(I)cc1)CC2,Ki,D(1B) dopamine receptor,3.55 µM
same,pKi,D(4) dopamine receptor,8.80
same,Ki,D(4) dopamine receptor,1.55 nM
same,pKi,D(3) dopamine receptor,7.86
same,Ki,D(3) dopamine receptor,5.62 nM
same,pKi,D(1A) dopamine receptor,5.06
same,Ki,D(1A) dopamine receptor,8.13 µM
CCCN1CCO[C@@H]2c3cc(O)ccc3CC[C@H]21 [NAXAGOLIDE HYDROCHLORIDE],pKi,D(2) dopamine receptor [20],9.22
